The results in this text go back to ChEMBL document CHEMBL1143012, “Synthesis and pharmacological in vitro and in vivo evaluations of novel triazole derivatives as ligands of the ghrelin receptor. 1” (J Med Chem, 2007).

Square brackets hold non-standard residues; d marks the D form. Peptide text beside a SMILES is read from it. dTrp(2-Me) = Cc1[nH]c2ccccc2c1C[C@@H](N)C(=O)O Where only a bound is given, the exact number is not on record here.

Broadly, the IC50 is the point on the concentration scale where inhibition reaches its midpoint. Low values mean greater potency in that assay, high ones weaker potency in that assay. The EC50 is the concentration that produces a half-maximal response. For orientation: Kb means the equilibrium dissociation constant of an antagonist, usually derived from a functional assay.

For assay [1], the target named is T1, Growth hormone secretagogue receptor type 1 (Homo sapiens, UniProt Q92847). As to the kind of experiment: Displacement of [125I-His9]ghrelin from human GHS1a receptor expressed in LLC PK1 cells. It counts as cell-based. The essentials: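 Membranes from LLC PK-1 cells transiently electroporated with hGHS-R1a (harvested about 48 h), 10 µg protein, incubated 60 min at 25 °C with 60 pM 125I-His9-ghrelin in Tris pH 7.3/MgCl2/EDTA/bacitracin buffer. Filtered, washed, gamma counted; nonspecific binding with 10 µM ghrelin. Triplicates, at least three experiments.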
(Loss of bound radioactivity is the signal in a displacement assay; it reports binding, not function.)

Assay [2] deals with T1, Growth hormone secretagogue receptor type 1. As to the kind of experiment: Activity at human GHS1a receptor expressed in CHO cells assessed as intracellular calcium mobilization relative to 0.1 uM ghrelin. Type of assay: functional, cell-based. For orientation: A change in cytosolic calcium serves as a functional read-out for many receptors and channels.
For assay [3] the target is unchanged. As to the kind of experiment: Agonist activity at human GHS1a receptor expressed in CHO cells assessed as induction of intracellular calcium mobilization. It counts as functional, cell-based. The conditions noted are these: for Activity: filed as partial agonist. In outline:
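CHO cells transiently expressing hGHS-R1a via electroporation, Fluo-4AM loaded (1 µM, 1 h, 37 °C), calcium fluorescence read 60 s at ex 485/em 525 nm. EC50 from agonist dose-response curves, response as percentage of maximal signal from 10 µM ghrelin; triplicates, means of at least three experiments.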

Assay [4] deals with Rattus norvegicus. As to the kind of experiment: Stimulation of cumulative food intake per 100 g body weight in Sprague-Dawley rat at 160 ug/kg, sc at 6 hrs. It counts as functional. In outline:
(§1)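 Male Sprague-Dawley rats (125-150 g), singly housed and trained, given compound sc alone (cumulative food intake as g/100 g body weight, weighed hourly to 6 h); percentage variation calculated as (compound minus hexarelin 80 µg/kg intake)/hexarelin intake at 6 h. Mean ± SEM, ANOVA with Dunnett's test.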

Assay [5] concerns Rattus norvegicus. As to the kind of experiment: Stimulation of cumulative food intake in Sprague-Dawley rat at 160 ug/kg, sc at 6 hrs relative to 80 ug/kg hexarelin. It counts as functional. The essentials: as §1
Assay [6] deals with T1, Growth hormone secretagogue receptor type 1. As to the kind of experiment: Antagonist activity at human GHS1a receptor expressed in CHO cells assessed as inhibition of ghrelin-induced intracellular calcium mobilization. Type of assay: functional, cell-based. The essentials:
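Calcium flux (Fluo-4AM, ex 485/em 525 nm) in CHO cells transiently expressing hGHS-R1a. Antagonist inhibition curves against 0.1 µM ghrelin give IC50; Kb by Cheng-Prusoff, with Schild analysis of ghrelin EC50 shifts for pA2 and exact Kb. Signal as percentage of 10 µM ghrelin response; duplicates, at least three experiments.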

The subject of assay [7] is Rattus norvegicus. As to the kind of experiment: Stimulation of cumulative food intake in Sprague-Dawley rat at 80 ug/kg, sc at 6 hrs. It counts as functional. The essentials: as §1
The test system of assay [8] is Rattus norvegicus. As to the kind of experiment: Effect on growth hormone secretion in Sprague-Dawley rat at 80 ug/kg, sc. It counts as functional. The essentials:
(§2)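 Male 10-day-old Sprague-Dawley pups (~25 g), groups of eight, separated from dams 1 h before. Compounds in DMSO diluted with saline, sc; hexarelin 80 µg/kg, test compound 160 µg/kg; with combined treatment compound given 10 min before hexarelin. Killed 15 min later; plasma GH by rat GH enzyme immunoassay, ng/mL.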

Assay [9] has as its system Rattus norvegicus. As to the kind of experiment: Inhibition of hexarelin-stimulated cumulative food intake in Sprague-Dawley rat at 20 ug/kg, sc at 6 hrs. Type of assay: functional. The essentials: (§3)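 Male Sprague-Dawley rats (125-150 g), singly housed, acclimated and trained. Compound given sc at 0, 20, 80, 160 or 320 µg/kg at -10 min, then hexarelin 80 µg/kg sc at time 0. Food weighed hourly for 6 h, normalized as g/100 g body weight; 7-8 determinations, one-way ANOVA with Dunnett's test.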

Assay [10] deals with Rattus norvegicus. As to the kind of experiment: Inhibition of hexarelin-stimulated cumulative food intake in Sprague-Dawley rat at 80 ug/kg, sc at 6 hrs. It counts as functional. The essentials:
as §3

Assay [11] deals with Rattus norvegicus. As to the kind of experiment: Inhibition of hexarelin-stimulated cumulative food intake in Sprague-Dawley rat at 160 ug/kg, sc at 6 hrs. It counts as functional. In outline: as §3
In assay [12] the test system is Rattus norvegicus. As to the kind of experiment: Inhibition of hexarelin-stimulated cumulative food intake in Sprague-Dawley rat at 320 ug/kg, sc at 6 hrs. It counts as functional. The essentials: as §3
Assay [13] deals with Rattus norvegicus. As to the kind of experiment: Effect on growth hormone secretion in Sprague-Dawley rat at 160 ug/kg, sc. It counts as functional. The essentials: as §2

T1 sequence (Q92847 whole entry): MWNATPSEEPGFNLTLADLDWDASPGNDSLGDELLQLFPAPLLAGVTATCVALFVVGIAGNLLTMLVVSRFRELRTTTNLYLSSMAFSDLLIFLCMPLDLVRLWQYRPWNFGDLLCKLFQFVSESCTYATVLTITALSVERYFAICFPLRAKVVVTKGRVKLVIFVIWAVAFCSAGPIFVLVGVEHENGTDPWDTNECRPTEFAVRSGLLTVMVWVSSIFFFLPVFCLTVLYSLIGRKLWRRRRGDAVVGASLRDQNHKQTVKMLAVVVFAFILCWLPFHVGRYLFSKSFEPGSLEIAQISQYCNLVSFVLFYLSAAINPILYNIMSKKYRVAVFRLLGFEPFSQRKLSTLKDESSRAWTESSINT

`CC(C)(N)C(=O)N[C@H](Cc1c[nH]c2ccccc12)c1nnc(CCCc2c[nH]c3ccccc23)n1CCc1c[nH]c2ccccc12` showed an IC50 in assay [1] of 14 nM. The Activity in assay [2] worked out at 85%; in [4] it was 0.22 g; in assay [5], 54%. Besides, in [3], the EC50 was determined as 140 nM.

On to `COc1ccc(Cn2c(CCc3ccccc3)nnc2[C@@H](Cc2c[nH]c3ccccc23)NC(=O)C(C)(C)N)cc1`, for which the IC50 in assay [1] is 11 nM. Moreover, the Activity in [2] is 0%; in assay [4], 0.2 g; in assay [5] it was -10%. Besides, the Kb in [6] was found to be 5 nM.

As to `COc1ccc(Cn2c(Cc3ccccc3)nnc2[C@@H](Cc2c[nH]c3ccccc23)NC(=O)C(C)(C)N)c(OC)c1`, the concentration for half-maximal inhibition (IC50) in [1] was 560 nM. Also, the Activity in assay [2] is 0%; in [6] (filed as antagonist), “Antagonist”.

In turn, `COc1ccc(Cn2c(Cc3c[nH]c4ccccc34)nnc2[C@@H](Cc2c[nH]c3ccccc23)NC(=O)C(C)(C)N)cc1` registered an IC50 in [1] of 660 nM. The values for the Activity in assay [2] and in [6] (filed as antagonist) were 0% and “Antagonist”, respectively.

Consider `COc1cccc(Cn2c(CCc3ccccc3)nnc2[C@@H](Cc2c[nH]c3ccccc23)NC(=O)C(C)(C)N)c1`, for which the Activity in assay [2] was 82%; in assay [4], 0.01 g; in assay [5], -37%. Also, the concentration giving a half-maximal response (EC50) in [3] is 45 nM.

Regarding `COc1ccc(Cn2c(CCc3c[nH]c4ccccc34)nnc2[C@@H](Cc2c[nH]c3ccccc23)NC(=O)C(C)(C)N)cc1`, the figures for the Activity in assay [2], in assay [4] and in assay [5] were 0%, 0.06 g and -31%, respectively.

For the compound `COc1ccc(Cn2c(CCCc3c[nH]c4ccccc34)nnc2[C@@H](Cc2c[nH]c3ccccc23)NC(=O)C(C)(C)N)cc1`, the IC50 in [1] was 145 nM. In [2], the Activity is 0%. The Kb in [6] turned out to be 12 nM.

On to `CC(C)(N)C(=O)N[C@H](Cc1c[nH]c2ccccc12)c1nnc(CCCc2c[nH]c3ccccc23)n1CCc1ccccc1`, for which the IC50 in assay [1] came to 11 nM. Also, the Activity in assay [2] was 18%; in [4] it was 0.75 g; in assay [5], -21%. The EC50 in assay [3] was determined as 15 nM.

As to `Cc1ccc(Cn2c(CCCc3ccccc3)nnc2[C@@H](Cc2c[nH]c3ccccc23)NC(=O)C(C)(C)N)cc1`, the half-inhibitory concentration (IC50) in assay [1] was found to be 21 nM. The values for the Activity in [2], in assay [4] and in assay [5] were 16%, 0.74 g and -55%, respectively. Moreover, the EC50 in assay [3] was 12 nM.

Turning to `CC(C)(N)C(=O)N[C@H](Cc1c[nH]c2ccccc12)c1nnc(CCc2c[nH]c3ccccc23)n1Cc1ccccc1`, the IC50 in assay [1] was found to be 15 nM. Besides, the concentration for a half-maximal effect (EC50) in assay [3] was determined as 64 nM. The Activity in [4] is listed as 0.02 g; in assay [5] it was -4%.

Regarding `Cc1ccc(Cn2c(CCc3c[nH]c4ccccc34)nnc2[C@@H](Cc2c[nH]c3ccccc23)NC(=O)C(C)(C)N)cc1`, the Activity in [2] is 69%; in [4], 0.3 g; in assay [5], -49%. The EC50 in assay [3] came to 630 nM.

Regarding `Cc1[nH]c2ccccc2c1C[C@@H](NC(=O)[C@@H](N)Cc1c[nH]cn1)C(=O)N[C@@H](C)C(=O)N[C@@H](Cc1c[nH]c2ccccc12)C(=O)N[C@H](Cc1ccccc1)C(=O)N[C@@H](CCCCN)C(N)=O` [EXAMORELIN] (H-H[dTrp(2-Me)]AW[dF]K-NH2), the Activity amounted to 1.01 g in assay [7] and 170 ng/mL in [8].

With `COc1ccccc1Cn1c(CCc2ccccc2)nnc1[C@@H](Cc1c[nH]c2ccccc12)NC(=O)C(C)(C)N`, the Activity was 80% in assay [2], 0.29 g in [4] and -57% in assay [5]. Moreover, the EC50 in assay [3] came to 98 nM.

As for `COc1ccc(Cn2c(CCCc3ccccc3)nnc2[C@@H](Cc2c[nH]c3ccccc23)NC(=O)C(C)(C)N)cc1`, in [2], the Activity is 0%. Moreover, the Kb in assay [6] was found to be 14 nM.

In turn, `COc1ccc(Cn2c(CCc3ccccc3)nnc2[C@@H](Cc2c[nH]c3ccccc23)NC(=O)C(C)(C)N)c(OC)c1` registered an IC50 in assay [1] of 60 nM. The Activity in assay [2] is 0%. Moreover, the antagonist dissociation constant (Kb) in assay [6] was determined as 17 nM.

In [1], `COc1ccc(Cn2c(Cc3ccccc3)nnc2[C@@H](Cc2c[nH]c3ccccc23)NC(=O)C(C)(C)N)cc1` registered a concentration for half-maximal inhibition (IC50) of 121 nM. Besides, the Activity is 0% in assay [2], 0.17 g in assay [4], “Antagonist” in assay [6] (filed as antagonist) and -31% in [5].

Compound `COc1cc(Cn2c(CCc3ccccc3)nnc2[C@@H](Cc2c[nH]c3ccccc23)NC(=O)C(C)(C)N)cc(OC)c1` yielded an IC50 in assay [1] of over 1000 nM. Further, the Activity in [2] was 0%; in [6] (filed as antagonist), “Antagonist”.

`COc1ccc(Cn2c(CCc3c[nH]c4ccccc34)nnc2[C@@H](Cc2c[nH]c3ccccc23)NC(=O)C(C)(C)N)c(OC)c1` showed a half-maximal inhibitory concentration (IC50) in assay [1] of 108 nM. Moreover, the Activity in assay [2] was 0%; in assay [4], 0.06 g; in assay [5] it was -63%. Also, the antagonist dissociation constant (Kb) in [6] came to 14 nM.

In assay [1], `COc1ccccc1Cn1c(Cc2ccccc2)nnc1[C@@H](Cc1c[nH]c2ccccc12)NC(=O)C(C)(C)N` displayed an IC50 of 410 nM. The Activity was 66% in assay [2] and “Partial agonist” in [6] (filed as partial agonist).

As to `COc1ccccc1Cn1c(CCc2c[nH]c3ccccc23)nnc1[C@@H](Cc1c[nH]c2ccccc12)NC(=O)C(C)(C)N`, the Activity in assay [2] is 50%; in [6] (filed as partial agonist) it was “Partial agonist”.

For the compound `CC(C)(N)C(=O)N[C@H](Cc1c[nH]c2ccccc12)c1nnc(CCc2c[nH]c3ccccc23)n1CCc1c[nH]c2ccccc12`, the IC50 in [1] came out at 150 nM. The Activity is 82% in assay [2], “Partial agonist” in assay [3], 0.27 g in assay [4] and -25% in [5].

In the case of `CC(C)(N)C(=O)N[C@H](Cc1c[nH]c2ccccc12)c1nnc(CCc2c[nH]c3ccccc23)n1Cc1ccc(Cl)c(Cl)c1`, in assay [1], the half-inhibitory concentration (IC50) is 55 nM. The Activity in assay [2] is 28%; in assay [3], “Partial agonist”; in assay [4], 0.41 g; in [5] it was -45%.

As for `CC(C)(N)C(=O)N[C@H](Cc1c[nH]c2ccccc12)c1nnc(CCCc2c[nH]c3ccccc23)n1Cc1ccccc1`, the concentration for half-maximal inhibition (IC50) in assay [1] came to 33 nM. Moreover, the Activity in assay [2] came out at 30%; in assay [4], 0.01 g; in [9], 0.46 g; in assay [10], 0.25 g; in assay [11], 0.25 g; in [12], 0.08 g. For the same compound, the Activity in [13] was 13 ng/mL; in assay [5], -97%. Also, in assay [3], the EC50 was 49 nM.
